Measured values: PMC7745057 (Translational Oncology, 2020)

Columns and labels:
PC-9 (Del19) = conditions: read-out: potency against Del19 (measure not given); ref [20]; cited from earlier work
H1975 (T790M) = conditions: read-out: potency against T790M (measure not given); ref [20]; cited from earlier work
LOVO (wild-type EGFR) = conditions: read-out: potency in wild-type EGFR cell line (measure not given); ref [20]; cited from earlier work
H1975 (L858R T790M) = experiment: Cell proliferation assay; type: cell-based; conditions: Homo sapiens, NCI-H1975, 72 h
[1] = tested on: EGFR wild-type cell lines (H460, Calu-6 and LOVO) and EGFR-deficient Ba/F3 cells; experiment: Cell proliferation assay, summary over the panel; type: cell-based; conditions: read-out: mean IC50 values
H1975 cells = experiment: Cell cycle analysis; type: cell-based, human; conditions: 1 nmol/L, 24 h
Procedure, shortened: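 H1975 cells plated at 2 × 10⁵ per well and allowed to adhere, then exposed to 1 nmol/L test compound for 24 h. Cells fixed in 75% ethanol at −20 °C overnight, washed in PBS, and stained with DNA staining solution for 30 min at room temperature in the dark. DNA content analysed immediately by flow cytometry; n = 3.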

[2] = tested on: H1975 (L858R T790M) xenografts; experiment: H1975 subcutaneous xenograft study; type: in vivo, BALB/c nude mouse; conditions: BEBT-109 30 and 60 mg/kg
[3] = tested on: HCC827 (Del19) xenografts; experiment: HCC827 subcutaneous xenograft study; type: in vivo, BALB/c nude mouse; conditions: BEBT-109 60 mg/kg, osimertinib 25 mg/kg (MTD doses)
Procedure, shortened: (§1)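 Female BALB/c nude mice, 7–8 weeks old, inoculated subcutaneously in the right armpit with 2–5 × 10⁶ cells/ml in 0.1 ml PBS (PC-9 in 50% matrigel). Randomised at n = 8 per group; oral test compound started at 200–300 mm³. Tumors measured by caliper, with V = length × width²/2; survival followed after treatment.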

PC-9 (Del19) xenografts = experiment: PC-9 subcutaneous xenograft study; type: in vivo, BALB/c nude mouse; conditions: BEBT-109 60 mg/kg, osimertinib 25 mg/kg (MTD doses)
Procedure, shortened: as §1

[4] = tested on: EGFR A767_V769dupASV-driven Ba/F3 tumor model; experiment: Ba/F3 EGFR A767_V769dupASV xenograft study; type: in vivo, BALB/c nude mouse; conditions: BEBT-109 40 mg/kg bid, osimertinib 20 mg/kg qd (MTD doses), 14 days, n = 8
[5] = Tolerability in xenograft studies; type: in vivo, BALB/c nude mouse; conditions: HCC827, PC-9 and exon 20 insertion xenograft models

SMILES: C=CC(=O)Nc1cc(Nc2nccc(-c3c[nH]c4ccccc34)n2)c(OC)cc1N(C)CCN(C)C [AZ5104]
- IC50 (PC-9 (Del19)): 2 nM
- IC50 (H1975 (T790M)): 2 nM
- IC50 (LOVO (wild-type EGFR)): 33 nM

SMILES: C=CC(=O)Nc1cc(Nc2nccc(-c3cn(C)c4ccccc34)n2)c(OC)cc1N(C)CCN(C)C [Osimertinib]
- IC50 (H1975 (L858R T790M)): 3.9 nM
- IC50 [1]: > 1000 nM
- effect on cell-cycle progression (H1975 cells): did not change the cell cycle profile
- host mice survival post treatment ([2]; osimertinib 25 mg/kg): > 30 days
- tumor regression ([2]; osimertinib 25 mg/kg (MTD), daily, four weeks): complete H1975 tumor regression
- tumor regression [3]: complete tumor regression
- tumor regression (PC-9 (Del19) xenografts): complete tumor regression
- tumor growth [4]: sustained tumor regression was not observed
- body weight [5]: Neither drug caused significant body weight loss
